miR-122 sensor: blocks miR-122 activity in Huh7 sensor cells; Huh7 miR-122 Renilla luciferase sensor, 48 h; neutral wells = 0, positive control = 100; activation (reporter increase), % at 12.5 µM; 340,000 compounds, 0.3% hits;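 active means mean replicate activation score at least 90 and every replicate individually at or above 90; inconclusive means only one of the two criteria met; inactive means neither criterion met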;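 further: higher luciferase means less miR-122 activity so hits act as miR-122 inhibitors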
Cneo AK release: causes C. neoformans cell lysis; lysis activity, % at 15 µM; 360,000 compounds, 0.2% hits; adenylate kinase release luminescence, 4 h; normalised: neutral wells 0, clomiphene wells 100;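 active means mean lysis activity across replicates of at least 80%, whatever share of replicates individually reach that level; inactive means mean lysis activity below 80%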
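read-out = cell lysis signal | test system = log-phase Cryptococcus neoformans yeast cells | input = cells at 5 × 10^6 per mL | medium = fresh YPD growth medium | signal = luminescent adenylate kinase detection reagent | timing = 4 h at 37 °C static, read 1 h later | dosing = single dose | controls = Clomiphene as positive lysis control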
Ecoli rRNA inh: inhibits bacterial ribosomal RNA function over humanized ribosomes; E. coli WT GFP vs humanized-ribosome RFP mutants, fluorescence, 24 h; active compounds read low; DMSO median 0, no signal -100; GFP signal change (wild-type ribosome), % (concentration not given with the values); 350,000 compounds, 1.6% hits; AID 720706;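 active means significant combined selectivity score with lowered wild-type GFP, culture density cut under 30%, mutant RFP and density less affected; inactive means any of these conditions unmet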
E-selectin induc: induces E-selectin expression in human endothelial cells; HUVEC E-selectin immunofluorescence imaging; normalized: neutral wells 0, TNF-alpha wells 100; activation, % at 7.58 µM; 260,000 compounds, 0.37% hits; AID 686992; P16581;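 active means mean E-selectin-positive cell signal at least 10% of the positive control, reached in at least 60% of replicates, without over 20% cell loss; inconclusive means no rule given, readout overlaps actives, possibly toxicity-flagged; inactive means the rest, including those meeting only one limit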
Target sequence (P16581 whole entry, looked up): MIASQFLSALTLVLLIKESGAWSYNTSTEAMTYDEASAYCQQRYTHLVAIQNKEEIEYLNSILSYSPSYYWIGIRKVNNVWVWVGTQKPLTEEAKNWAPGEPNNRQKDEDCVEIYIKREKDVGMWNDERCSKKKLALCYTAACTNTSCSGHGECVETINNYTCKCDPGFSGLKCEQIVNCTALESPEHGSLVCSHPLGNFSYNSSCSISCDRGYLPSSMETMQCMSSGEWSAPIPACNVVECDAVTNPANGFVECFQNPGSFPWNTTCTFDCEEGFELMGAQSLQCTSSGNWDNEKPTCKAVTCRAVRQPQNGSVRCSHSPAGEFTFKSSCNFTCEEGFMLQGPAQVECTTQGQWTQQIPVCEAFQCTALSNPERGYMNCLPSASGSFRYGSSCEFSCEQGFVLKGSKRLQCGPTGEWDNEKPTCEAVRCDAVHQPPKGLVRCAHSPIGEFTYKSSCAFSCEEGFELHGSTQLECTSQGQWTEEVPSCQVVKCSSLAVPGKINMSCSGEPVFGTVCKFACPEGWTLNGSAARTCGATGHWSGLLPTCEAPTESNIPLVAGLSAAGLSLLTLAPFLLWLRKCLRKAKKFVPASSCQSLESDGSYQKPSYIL
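Assay system: HUVEC, human umbilical vein endothelial cells / Amount: 3,000 HUVEC/well / Controls: TNF-alpha positive control, DMSO neutral control / Compound dosing: single concentration / Medium: EGM-2 over gelatin coat / Evaluation: percent E-selectin-positive cells / Signal: immunofluorescence imaging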
DENV2 CPE rescue: protects cells from dengue virus 2 cytopathic effect; 350,000 compounds, 1.7% hits; CPE inhibition, % at 9.99 µM; DENV2-infected cells, cytopathic effect rescue, plate reader; in the data active means CPE inhibition above about 20%, passing the limit was not always enough; inconclusive means no clear call, values can overlap the other calls; tested in BHK-21 cells
Each line names hits and unclear results; the compound was inactive in the other large screens; [ ] = another dose, or the depositor's remark. Most compounds without a hit are left out; they make up all but 3.1% or so of the library.

CCCc1cc(=O)[nH]c(Nc2ccc3c(c2)OCCO3)n1	Ecoli rRNA inh -16
CCC(=O)N1[C@H](C(=O)N2CCc3ccccc3C2)[C@@H](CO)[C@@H]2Cn3c(cccc3=O)[C@@H]21	none
N#CC1=C(SCC(=O)Nc2nccs2)NC(=O)CC1c1ccccc1 (stereo not drawn)	Ecoli rRNA inh -28 (no result: E-selectin induc)
COc1ccc2c3c(n(C)c2c1)[C@@H](CO)N(CC1CC1)CC31CCN(C(=O)c2ccccc2)CC1	none (no result: miR-122 sensor, Cneo AK release, E-selectin induc, DENV2 CPE rescue)
CCNC(=O)[C@H]1[C@H](CO)[C@H]2Cn3c(ccc(-c4ccccc4F)c3=O)[C@@H]1N2S(C)(=O)=O	none (no result: miR-122 sensor, Cneo AK release)
Cc1ccc(S(=O)(=O)N[C@H]2CC[C@@H](CCn3cc(-c4cccc(F)c4)nn3)O[C@H]2CO)cc1	DENV2 CPE rescue 34 (no result: miR-122 sensor)
C[C@@H]1CN([C@H](C)CO)C(=O)c2cc(N(C)C)ccc2O[C@@H](C)CCCCO[C@@H]1CN(C)C(=O)c1ccncc1	none
C[C@H]1CN([C@@H](C)CO)C(=O)c2cccc(NS(=O)(=O)c3ccc(F)cc3)c2O[C@@H]1CN(C)S(=O)(=O)c1ccc(F)cc1	none
C[C@@H]1CN([C@H](C)CO)C(=O)c2ccccc2-c2ccccc2CO[C@H]1CN(C)S(=O)(=O)c1cccc(C#N)c1	Cneo AK release 95.3 (no result: miR-122 sensor)
CC(=O)N(C)C[C@@H]1Oc2ccc(N)cc2CC(=O)N(C)C[C@@H]1C	none (no result: miR-122 sensor, Cneo AK release, E-selectin induc, DENV2 CPE rescue)
CC(=O)N1[C@H](CO)[C@H](c2ccccc2)C12CN(C(=O)Cc1ccccc1)C2	none (no result: miR-122 sensor, Cneo AK release)
O=C(CN(Cc1ccccc1)C1=NCCS1)c1ccccc1	DENV2 CPE rescue 39.0 (no result: E-selectin induc)
O=C(COC(=O)C12CC3CC(CC(O)(C3)C1)C2)NCCc1ccc(Cl)cc1	Ecoli rRNA inh -20 (no result: miR-122 sensor, Cneo AK release)
Cc1noc(C)c1NC(=O)N(C)C[C@@H]1Oc2ccc(NC(=O)c3ccncc3)cc2C(=O)N([C@H](C)CO)C[C@H]1C	E-selectin induc 354
O=C(CN1CCCC1)Nc1ccccc1Sc1ccc(Cl)cc1	Ecoli rRNA inh -42 (no result: Cneo AK release)
COc1cccc(CNC(=S)Nc2cc(C)ccc2C)c1	Ecoli rRNA inh -26
C[C@@H]1CCCCO[C@@H](CN(C)C(=O)Nc2ccc3c(c2)OCO3)[C@H](C)CN([C@H](C)CO)C(=O)c2cc(NC(=O)c3ccncc3)ccc2O1	none
COc1ccc2c3c([nH]c2c1)[C@@H](CO)N(Cc1cc(F)ccc1F)CC31CCN(C(C)=O)CC1	none (no result: miR-122 sensor, Cneo AK release)
CC1(C)CC(N2CCN(Cc3ccccc3)CC2)=CC(=[N+]2CCCCC2)C1	DENV2 CPE rescue inconclusive (no result: E-selectin induc)
Cc1ccc(CSc2nnc(CCNC(=O)OC(C)(C)C)o2)cc1	Ecoli rRNA inh -25 (no result: E-selectin induc)
C[C@H](CO)N1C[C@H](C)[C@H](CN(C)S(=O)(=O)c2cccs2)OCCCC[C@H](C)Oc2ccc(NC(=O)Nc3ccc(F)cc3)cc2C1=O	none
CCCNC(=O)N1C[C@H](O)COC[C@H]2O[C@@H](CC(=O)N3CCN(C)CC3)CC[C@@H]21	none
COc1cccc(NC(=O)N2CC(=O)N3[C@H](C2)[C@@H](c2ccc(C#CC4CCCC4)cc2)[C@@H]3CO)c1	DENV2 CPE rescue 38 (no result: miR-122 sensor, Cneo AK release)
CC(=O)NC12CC3CC(C1)CC(C(=O)OCC(=O)Nc1c(F)cccc1F)(C3)C2	none (no result: E-selectin induc)
COc1cccc(C=NNC(=O)CCCC(=O)NN=Cc2cccc(OC)c2)c1	none (no result: miR-122 sensor)
O=C(CCC(=O)Nc1ccc(Br)cc1)N/N=C/c1ccccc1O	Ecoli rRNA inh -15
Cc1noc(C)c1S(=O)(=O)Nc1ccc2c(c1)C(=O)N([C@H](C)CO)C[C@@H](C)[C@H](CN(C)Cc1ccncc1)OCCCC[C@@H](C)O2	none
COc1ccc(NC(=O)Nc2ccc3c(c2)C(=O)N([C@H](C)CO)C[C@@H](C)[C@@H](CN(C)S(=O)(=O)c2ccc(Cl)cc2)OCCCC[C@H](C)O3)cc1	Cneo AK release 96, DENV2 CPE rescue 40 (no result: E-selectin induc)
COc1ccccc1NC(=O)Nc1nn(C)c2cccc(N(C)C)c12	Ecoli rRNA inh -30 (no result: miR-122 sensor, Cneo AK release, E-selectin induc)
O=C(Nc1ccccc1)N1C[C@H]2[C@@H](c3ccccc31)[C@H](CO)N2Cc1ccccc1	DENV2 CPE rescue 56.9
COc1ccc(NC(=O)N(C)C[C@H]2Oc3c(NC(=O)c4ccc(-c5nccs5)cc4)cccc3C(=O)N([C@@H](C)CO)C[C@H]2C)cc1	none
CCOc1ccc(C(C)NC(=S)NCc2ccc(F)cc2)cc1 (stereo not drawn)	none (no result: miR-122 sensor)
CC(=O)N(C)C[C@@H]1Oc2ncc(C#CC(C)(C)O)cc2C(=O)N([C@@H](C)CO)C[C@@H]1C	none
COc1cc(OC)cc(-c2c(-c3cccs3)c3cc(Br)ccc3n2C)c1	none (no result: Ecoli rRNA inh)
CC(=O)N[C@H]1CC[C@@H](CCNC(=O)C2CCC2)O[C@H]1CO	Cneo AK release 112 (no result: miR-122 sensor)
Cc1noc(C)c1NC(=O)N(C)C[C@H]1OCCCC[C@H](C)Oc2ccc(NS(=O)(=O)c3cccs3)cc2C(=O)N([C@@H](C)CO)C[C@H]1C	none
Oc1ccccc1C=NCC(O)c1ccccc1 (stereo not drawn)	DENV2 CPE rescue 76 (no result: E-selectin induc)
O=C(/C=C/c1cn(-c2ccccc2)nc1-c1cccs1)NCCN1CCOCC1	Ecoli rRNA inh -30
C[C@@H]1CN([C@@H](C)CO)S(=O)(=O)c2ccc(-c3ccncc3)cc2O[C@H]1CN(C)C(=O)CC1CC1	DENV2 CPE rescue 85.2
CCCCn1c(N)c(N(CCOC)C(=O)c2cc(=O)[nH]c3ccccc23)c(=O)[nH]c1=O	DENV2 CPE rescue 73 (no result: E-selectin induc)
COc1ccc(NS(=O)(=O)c2cc(NC(=O)CC(C)(C)C)ccc2N2CCCC2)cc1	none (no result: Ecoli rRNA inh, E-selectin induc)
CCCNC(=O)N1C[C@@H](O)COC[C@@H]2O[C@H](CC(=O)N3CCOCC3)CC[C@H]21	none
O=S(=O)(N[C@H]1CC[C@H](CCn2cc(-c3cccnc3)nn2)O[C@@H]1CO)c1ccccc1	DENV2 CPE rescue 29 (no result: miR-122 sensor)
CC1(C)C[C@H]2C3=CCC4[C@@]5(C)CC[C@H](O)[C@](C)(CO)C5CC[C@@]4(C)[C@]3(C)CC[C@@]2(C)[C@H](O)[C@@H]1O (stereo partly drawn)	none (no result: Ecoli rRNA inh, E-selectin induc)
Cc1noc(C)c1NC(=O)Nc1cccc2c1O[C@@H](CN(C)Cc1ccc(Cl)c(Cl)c1)[C@@H](C)CN([C@H](C)CO)C2=O	miR-122 sensor 114.1[16.7 µM]
C[C@H]1CN([C@@H](C)CO)S(=O)(=O)c2ccc(-c3ccncc3)cc2O[C@@H]1CN(C)Cc1ccncc1	none (no result: Cneo AK release, DENV2 CPE rescue)
Cc1noc(C)c1S(=O)(=O)N(C)C[C@H]1Oc2ccc(NC(=O)c3ccncc3)cc2C(=O)N([C@H](C)CO)C[C@@H]1C	none (no result: miR-122 sensor, Cneo AK release, E-selectin induc, DENV2 CPE rescue)
Cc1nnc(SCC(=O)NC2CCCc3ccccc32)n1-c1ccccc1 (stereo not drawn)	DENV2 CPE rescue 83 (no result: miR-122 sensor, Cneo AK release, E-selectin induc)
O=C(C[C@@H]1C=C[C@@H](NC(=O)Nc2ccccc2F)[C@@H](CO)O1)NCc1ccccc1	none (no result: miR-122 sensor, Cneo AK release)
Cc1cc(SC(C)C(=O)NCC(=O)Nc2ccc(F)c(F)c2F)nc2ccccc12 (stereo not drawn)	none (no result: E-selectin induc)
O=C(O)c1cc(-c2cccs2)nn1-c1ccccc1	none
COc1ccccc1NC(=O)N1CC(=O)N2[C@H](CO)[C@@H](c3ccc(C#CCC(C)C)cc3)[C@H]2C1	none (no result: miR-122 sensor, Cneo AK release, E-selectin induc, DENV2 CPE rescue)
CN(C)CCCNC(=O)[C@H]1[C@H](CO)[C@H]2Cn3c(ccc(-c4ccccc4)c3=O)[C@@H]1N2C	DENV2 CPE rescue 47
